The record followed here is ChEMBL document CHEMBL1150335, “Benzoylurea derivatives as a novel class of antimitotic agents: synthesis, anticancer activity, and structure-activity relationships” (J Med Chem, 2008).

Series [1] has as its system CCRF-CEM. Briefly: Antiproliferative activity against human CEM cells after 72 hrs by trypan blue assay. The class given is functional, cell-based. The method, boiled down: (§1)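 Cells kept in RPMI-1640 with 10% heat-inactivated fetal calf serum, penicillin and streptomycin, 5% CO2, 37 °C, used in exponential growth. 1 × 10⁵ cells per well exposed to compound at 0.001–10 µM at 37 °C (48 h in methods, 72 h in table footnotes). Viability by Trypan blue versus untreated controls. IC50 by nonlinear regression, duplicate, three repeats.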

For series [2], the system named is Daudi. Briefly: Antiproliferative activity against human Daudi cells after 72 hrs by trypan blue assay. In kind it is functional, cell-based. In outline: as §1
The test system of series [3] is MCF7. Briefly: Antiproliferative activity against human MCF7 cells after 72 hrs by trypan blue assay. The class given is functional, cell-based. The settings on record: MCF7, 72 h. In outline:
as §1

Series [4] deals with Bel-7402. Kind of series: Antiproliferative activity against human Bel7402 cells after 72 hrs by trypan blue assay. In kind it is functional, cell-based. The settings on record: Bel-7402, 72 h. The method, boiled down: as §1
Series [5] has as its system DU-145. Kind of series: Antiproliferative activity against human DU145 cells after 72 hrs by trypan blue assay. In kind it is functional, cell-based. The settings on record: DU-145, 72 h. In outline: as §1
Series [6] has as its system PC-3. Briefly: Antiproliferative activity against human PC3 cells after 72 hrs by trypan blue assay. The settings on record: PC-3, 72 h. The class given is functional, cell-based. The method, boiled down: as §1
Series [7] can be described thus: Antiproliferative activity against human DND1A cells after 72 hrs by trypan blue assay. The class given is functional, cell-based. In outline: as §1
Series [8] deals with LoVo. Briefly: Antiproliferative activity against human LOVO cells after 72 hrs by trypan blue assay. The class given is functional, cell-based. The method, boiled down: as §1
Series [9] can be described thus: Antiproliferative activity against human MIA cells after 72 hrs by trypan blue assay. The class given is functional, cell-based. The method, boiled down: as §1
The subject of series [10] is Bel-7402. Kind of series: Antitumor activity against human Bel7402 cells xenografted BALB/c mouse assessed as inhibition of tumor growth at 5 mg/kg, ip q2d after 25 days relative to control. In kind it is functional. The settings on record: Bel-7402, ip, 600 h, route intraperitoneal. In outline:
(§2)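 Male Balb/c nude mice (16-20 g, 6-7 weeks) given sc Bel-7402 cells, 5 × 10⁶ per mouse, on the back. Six injections q2d. Tumor volume measured weekly by calipers = length × width² × 0.52. Body weight recorded before and after treatment.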
Background: In xenograft studies the graft and the host belong to different species.

Series [11] deals with Bel-7402. Kind of series: Antitumor activity against human Bel7402 cells xenografted BALB/c mouse assessed as inhibition of tumor growth at 10 mg/kg, ip q2d after 25 days relative to control. In kind it is functional. The settings on record: Bel-7402, ip, 600 h, route intraperitoneal. The method, boiled down: as §2
Series [12] concerns Mus musculus. Briefly: Toxicity in human Bel7402 cells xenografted BALB/c mouse assessed as body weight at 10 mg/kg, ip q2d after 25 days relative to control. The class given is organism-based, Bel-7402. The settings on record: in vivo, 600 h. More on the design: dose 10 mg/kg, route intraperitoneal. In outline:
as §2

Series [13] has as its system Bel-7402. Briefly: Antitumor activity against human Bel7402 cells xenografted ip dosed BALB/c mouse assessed as inhibition of tumor growth after 25 days relative to control. In kind it is functional. The settings on record: Bel-7402, ip, 600 h. In outline:
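Male Balb/c nude mice (16-20 g, 6-7 weeks) given sc Bel-7402 cells (5 × 10⁶/mouse) on the back. On day 12 they were randomized (5/group) to solvent control or 5 or 10 mg/kg ip, six doses q2d. Tumors were measured weekly by caliper, volume = length × width² × 0.52. Inhibition was taken versus solvent-treated controls on day 25 post-treatment.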

The test system of series [14] is CCRF-CEM. Briefly: Cell cycle arrest in human CEM cells assessed as accumulation at G2/M phase at 0.22 uM after 4 to 24 hrs by flow cytometry. The class given is functional, cell-based. The method, boiled down:
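CEM cells exposed to 0.22 µM compound or left untreated for 4, 12 or 24 h. Fixed in 70% ethanol for at least 12 h at 4 °C, then RNase A 50 µg/mL at 37 °C for 30 min and propidium iodide 50 µg/mL final at 4 °C for 30 min. At least 10⁴ events read by flow cytometry for DNA profile.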
For orientation: In flow cytometry, cells or beads pass a laser one at a time.

Series [15] in a line: Inhibition of beta tubulin polymerization at 1 uM.
A short description of series [16]: Inhibition of beta tubulin polymerization.
For series [17], the system named is CCRF-CEM. Briefly: Cell cycle arrest in human CEM cells assessed as accumulation at M phase at <0.01 uM after 12 hrs by flow cytometry. The class given is functional.
The test system of series [18] is CCRF-CEM. Kind of series: Induction of apoptosis in human CEM cells assessed as Bcl2 phosphorylation at 0.014 to 0.27 uM after 12 to 24 hrs by Western blot. The class given is functional, cell-based. The method, boiled down: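 CEM cells exposed to 0.014–0.27 µM for 12 or 24 h, then lysed in Tris-HCl pH 7.4 buffer with detergents and protease/phosphatase inhibitors. Equal lysate run on 10% SDS-PAGE and transferred to PVDF. Blocked in 5% milk/TBST, probed with anti-Bcl-2 monoclonal and HRP secondary, detected by ECL; phosphorylated Bcl-2 seen as a separate band.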
Background: A western blot detects proteins with antibodies after separation by electrophoresis.

Series [19] relates to CCRF-CEM. Briefly: Cell cycle arrest in human CEM cells assessed as morphological changes at 0.014 uM after 24 hrs by Giemsa staining.
Series [20] can be described thus: Inhibition of beta tubulin polymerization at 20 uM.

The term pIC50 denotes the IC50 on a negative log10 scale, so that one unit is a factor of ten. Higher therefore signals a small IC50. A word on the inhibition in vivo: it is the relative decrease from the control value, in per cent. In general, LD50 refers to the dose expected to kill half of the subjects tested.

pIC50: −log10 of the molar value. The source made the active and inactive calls. The rule behind the calls is not given here.

`CC(Br)C(=O)Nc1cc(C(=O)NC(N)=O)ccc1Cl` (stereo not given) showed a negative-log IC50 (pIC50) in series [1] of 5.01.
The same measure, in the same setting: to `CC(Br)C(=O)Nc1cc(C(=O)NC(N)=O)cs1` (stereo not given) belongs 5.40.
The same measure, in the same setting: the same measure for `NC(=O)NC(=O)c1ccc(F)c(NC(=O)CCl)c1`: under 4.70; for `Cc1ccc(C(=O)NC(N)=O)cc1NC(=O)CCl`: 5.47; for `CC(Br)C(=O)Nc1cc(C(=O)NC(N)=O)ccc1F` (stereo not given): 5.50.
The same measure, in the same setting: to `NC(=O)NC(=O)c1cc(NC(=O)CBr)ccc1Cl` belongs 6.27; to `COC(=O)c1cc(NC(=O)C(C)Br)cc(C(=O)NC(N)=O)c1` (stereo not given), 5.57; to `COC(=O)c1cc(NC(=O)CI)cc(C(=O)NC(N)=O)c1`, 5.72.
`NC(=O)NC(=O)c1ccc(Cl)c(NC(=O)CCl)c1`: the negative logarithm of the IC50 (pIC50) in [1] is 4.80.
Same read-out and setting: to `NC(=O)NC(=O)c1ccc(O)c(NC(=O)CBr)c1` belongs under 4.70.
Still for that read-out and setting: the same measure for `Cc1ccc(NC(=O)C(C)Br)cc1C(=O)NC(N)=O` (stereo not given): under 4.70.
On the same count and under the same terms, the same measure for `NC(=O)NC(=O)c1cc(NC(=O)CBr)ccc1Br`: 5.94; for `CC(Br)C(=O)Nc1ccc(F)c(C(=O)NC(N)=O)c1` (stereo not given): 6.28.
With `NC(=O)NC(=O)c1ccc(NC(=O)CBr)o1`, the negative logarithm of the IC50 (pIC50) in series [1] is 5.39.
Still for that read-out and setting: the same measure for `COc1ccc(C(=O)NC(N)=O)cc1NC(=O)CBr`: 5.73; for `COc1ccc(C(=O)NC(N)=O)cc1NC(=O)C(C)Br` (stereo not given): under 4.70.
The same measure, in the same setting: the same measure for `CC(Br)C(=O)Nc1cc(C(=O)NC(N)=O)cc([N+](=O)[O-])c1` (stereo not given): 5.80.
The same measure, in the same setting: the same measure for `CC(Br)C(=O)Nc1ccc(C(=O)NC(N)=O)o1` (stereo not given): 5.03; for `C[C@@H](Br)C(=O)Nc1cccc(C(=O)NC(N)=O)c1`: 5.83.
As for `COc1ccc(C(=O)NC(N)=O)cc1NC(=O)C(C)Cl` (stereo not given), in [1], the pIC50 is under 4.70.
Still for that read-out and setting: the same measure for `NC(=O)NC(=O)c1cc(NC(=O)CCl)ccc1Cl`: 5.61; for `C[C@H](Br)C(=O)Nc1cccc(C(=O)NC(N)=O)c1`: 5.83; for `Cc1ccc(C(=O)NC(N)=O)cc1NC(=O)C(C)Br` (stereo not given): 5.47.
For the compound `NC(=O)NC(=O)c1cc(NC(=O)CI)ccc1F`, the negative-log IC50 (pIC50) in series [1] was over 8.00; in series [2], over 8.00; in series [3], over 8.00; in [4], 6.80; in series [5] it was 6.66; in [6], 6.72. Moreover, the negative-log IC50 (pIC50) was 7.70 in series [7], 6.72 in series [8], 7.27 in series [9] and 6.15 in [16]. The inhibition in vivo at 5 mg/kg in series [10] was 62%. For the same compound, in [11], the inhibition in vivo at 10 mg/kg stood at 86%. For the same compound, the Activity in [12] was 21.6 g; in series [17], 37.6%. In addition, in [13], the LD50 was 38.8 mg/kg. For the same compound, the outcome in series [14], in series [15], in series [18] and in series [19] was Active.
As to `COC(=O)c1cc(NC(=O)CBr)cc(C(=O)NC(N)=O)c1`, the pIC50 in [1] is 5.89.
Consider `Cc1ccc(NC(=O)CBr)cc1C(=O)NC(N)=O`, for which the negative logarithm of the IC50 (pIC50) in series [1] was 5.32.
The same measure, in the same setting: the same measure for `NC(=O)NC(=O)c1ccc(Cl)c(NC(=O)CBr)c1`: 5.54; for `Cc1c(NC(=O)C(C)Br)cccc1C(=O)NC(N)=O` (stereo not given): 6.32.
On the same count and under the same terms, to `CC(Cl)C(=O)Nc1cc(C(=O)NC(N)=O)ccc1Cl` (stereo not given) belongs under 4.70.
`CC(Br)C(=O)Nc1ccc(Br)c(C(=O)NC(N)=O)c1` (stereo not given) had a pIC50 in [1] of 5.12.
Same read-out and setting: to `Cc1c(NC(=O)CCl)cccc1C(=O)NC(N)=O` belongs 5.57.
`Cc1ccc(C(=O)NC(N)=O)cc1NC(=O)CBr` showed a pIC50 in [1] of 5.37.
Turning to `NC(=O)NC(=O)c1cc(NC(=O)CBr)ccc1F`, the negative-log IC50 (pIC50) was over 8.00 in series [1], 7.82 in [2] and 7.10 in [3]. For the same compound, the inhibition in vivo at 5 mg/kg in [10] stood at 37%. Moreover, in series [11], the inhibition in vivo at 10 mg/kg is 52%. The Activity is listed as 18.6 g in series [12] and 31.3% in series [17].
`NC(=O)NC(=O)c1cc(NC(=O)CBr)cc([N+](=O)[O-])c1`: the negative-log IC50 (pIC50) in series [1] is 5.82.
In series [1], `NC(=O)NC(=O)c1cccc(NC(=O)CI)c1` gave a pIC50 of over 8.00. Moreover, in [11], the inhibition in vivo at 10 mg/kg is 57%. The LD50 in series [13] turned out to be 31 mg/kg.
For `COc1ccc(NC(=O)CBr)cc1C(=O)NC(N)=O`, the pIC50 in [1] is 5.80.
For the compound `CC[C@]1(O)C[C@H]2CN(CCc3c([nH]c4ccccc34)[C@@](C(=O)OC)(c3cc4c(cc3OC)N(C=O)[C@H]3[C@@](O)(C(=O)OC)[C@H](OC(C)=O)[C@]5(CC)C=CCN6CC[C@]43[C@@H]65)C2)C1`, the outcome in series [20] was Active.
On the same count and under the same terms, to `CC(=O)O[C@H]1C(=O)[C@@]2(C)[C@H]([C@H](OC(=O)c3ccccc3)[C@]3(O)C[C@H](OC(=O)[C@H](O)[C@@H](NC(=O)c4ccccc4)c4ccccc4)C(C)=C1C3(C)C)[C@]1(OC(C)=O)CO[C@@H]1C[C@@H]2O` belongs “inactive”.
Take `Cc1ccc(C(=O)NC(N)=O)cc1NC(=O)C(C)Cl` (stereo not given): the negative-log IC50 (pIC50) in series [1] was under 4.70.
The same measure, in the same setting: to `NC(=O)NC(=O)c1csc(NC(=O)CBr)c1` belongs 5.95; to `CC(Br)C(=O)Nc1ccc(Cl)c(C(=O)NC(N)=O)c1` (stereo not given), 5.59.
The same measure, in the same setting: the same measure for `COc1ccc(C(=O)NC(N)=O)cc1NC(=O)CCl`: under 4.70; for `Cc1c(NC(=O)CBr)cccc1C(=O)NC(N)=O`: 5.77.
On the same count and under the same terms, the same measure for `NC(=O)NC(=O)c1cc(NC(=O)CCl)ccc1F`: 5.11.
In [1], `Cc1c(NC(=O)C(C)Cl)cccc1C(=O)NC(N)=O` (stereo not given) gave a negative-log IC50 (pIC50) of under 4.70.
On the same count and under the same terms, to `Cc1ccc(NC(=O)CI)cc1C(=O)NC(N)=O` belongs 4.70; to `NC(=O)NC(=O)c1ccc(O)c(NC(=O)CCl)c1`, under 4.70; to `NC(=O)NC(=O)c1ccc(F)c(NC(=O)CBr)c1`, 5.64.
Still for that read-out and setting: to `NC(=O)NC(=O)c1ccc(NC(=O)CCl)o1` belongs 4.78.
